The values that follow come from ChEMBL document CHEMBL1671745 (Antimicrob Agents Chemother, 2010).

≈ marks a conversion by molar mass, not a printed value. Calls of active or inactive are those of the source. Where only a bound is given, the exact number is not on record here.

Series [1] is described as follows: Half life in Staphylococcus aureus in in vitro pharmacokinetic/pharmacodynamic model at 250 mg every 12 hrs. It is filed as ADME, organism-based.
Series [2] deals with Staphylococcus aureus. Nature of the series: fCmax in Staphylococcus aureus in in vitro pharmacokinetic/pharmacodynamic model at 250 mg every 12 hrs. The class given is ADME, organism-based.
A short description of series [3]: AUC (0 to 24 hrs) in Staphylococcus aureus in in vitro pharmacokinetic/pharmacodynamic model at 250 mg every 12 hrs. It is filed as ADME, organism-based. Also on record: dose 250 mg, time < 24 hr.
Series [4] has as its system Staphylococcus aureus. Nature of the series: Antimicrobial activity against methicillin-susceptible Staphylococcus aureus SH1000 by CLSI broth microdilution method. It is filed as functional. (Broth dilution looks for growth in wells or tubes with falling amounts of substance.)
The subject of series [5] is Staphylococcus aureus. Nature of the series: Antimicrobial activity against methicillin-susceptible Staphylococcus aureus SH1000 assessed as inhibition of bacterial biofilm formation by CLSI broth microdilution method. The class given is functional.
Series [6] has as its system Staphylococcus aureus. Nature of the series: Antimicrobial activity against methicillin-resistant Staphylococcus aureus N315 assessed as inhibition of bacterial biofilm formation by CLSI broth microdilution method. The class given is functional. Put shortly: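 Biofilm MIC determined using the modified Calgary biofilm device method.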
Series [7] concerns Staphylococcus aureus. Nature of the series: fCmax in Staphylococcus aureus in in vitro pharmacokinetic/pharmacodynamic model at 600 mg every 24 hrs. It is filed as ADME, organism-based.
Series [8] is described as follows: AUC (0 to 24 hrs) in Staphylococcus aureus in in vitro pharmacokinetic/pharmacodynamic model at 600 mg every 24 hrs. It is filed as ADME, organism-based. Also on record: dose 600 mg, time < 24 hr.
The subject of series [9] is Staphylococcus aureus. Nature of the series: Antimicrobial activity against methicillin-resistant Staphylococcus aureus N315 by CLSI broth microdilution method. It is filed as functional.
The subject of series [10] is Staphylococcus aureus. Nature of the series: Bactericidal activity against Staphylococcus aureus in in vitro pharmacokinetic/pharmacodynamic model assessed as decrease in planktonic cell count at 400 mg every 24 hrs measured after 72 hrs. It is filed as functional. Put shortly: (§1)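 Planktonic cells were sampled (≈1 ml) from the flow biofilm reactor at 0, 4, 8, 24, 32, 48, 56 and 72 h during simulated regimens in SMHB, with duplicate models. Samples were serially diluted or vacuum-filtered against carryover, spiral-plated on TSA, and grown 24 h at 37°C; detection limit 1–2 log10 CFU/ml. Bactericidal means a ≥3-log10 CFU/ml fall from the starting inoculum.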

Series [11] has as its system Staphylococcus aureus. Nature of the series: Bactericidal activity against Staphylococcus aureus in in vitro pharmacokinetic/pharmacodynamic model assessed as decrease in planktonic cell count at 400 mg every 24 hrs. The class given is functional. Put shortly:
as §1

The subject of series [12] is Staphylococcus aureus. Nature of the series: fCmax in Staphylococcus aureus in in vitro pharmacokinetic/pharmacodynamic model at 400 mg every 24 hrs. It is filed as ADME, organism-based.
Series [13] concerns Staphylococcus aureus. Nature of the series: Bactericidal activity against Staphylococcus aureus in in vitro pharmacokinetic/pharmacodynamic model assessed as decrease in biofilm bacterial count at 400 mg every 24 hrs measured after 72 hrs. The class given is functional. Put shortly:
(§2)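 MSSA SH1000 or MRSA N315 biofilm was conditioned for 40 h (24 h batch in 1% glucose TSB at 37°C, then 16 h flow in 10% glucose TSB) on polystyrene coupons. Simulated regimens ran 72 h in SMHB, duplicate models. Three coupons per time point (0–72 h) were saline-washed, vortexed and sonicated, and drop-plated on TSA. Reduction is log10 CFU/ml versus start; ≥3-log10 counts as bactericidal.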

Series [14] in a line: AUC (0 to 24 hrs) in Staphylococcus aureus in in vitro pharmacokinetic/pharmacodynamic model at 400 mg every 24 hrs. Also on record: time < 24 hr, dose 400 mg. It is filed as ADME, organism-based.
Series [15] has as its system Staphylococcus aureus. Nature of the series: Bactericidal activity against Staphylococcus aureus in in vitro pharmacokinetic/pharmacodynamic model assessed as decrease in biofilm bacterial count at 400 mg every 24 hrs. The class given is functional. Put shortly: as §2
The test system of series [16] is Staphylococcus aureus. Nature of the series: Bactericidal activity against Staphylococcus aureus in in vitro pharmacokinetic/pharmacodynamic model assessed as decrease in planktonic cell count at 10 mg/kg every 24 hrs. The class given is functional. Put shortly: as §1
Series [17] deals with Staphylococcus aureus. Nature of the series: Bactericidal activity against methicillin-resistant Staphylococcus aureus N315 in in vitro pharmacokinetic/pharmacodynamic model assessed as decrease in planktonic cell count at 10 mg/kg every 24 hrs measured after 48 hrs. It is filed as functional, organism-based. More on the design: dose 10 mg/kg. Put shortly:
(§3)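 Biofilm reactor with polystyrene coupons. Conditioning: 24 h at 37°C in TSB with 1% glucose, then 16 h continuous flow of TSB with 10% glucose (30-min residence time). […] Coupons (biofilm cells, recovered by vortex/sonication) and medium (planktonic cells) sampled 0–72 h and plated on TSA. Limit of detection 2 log10 CFU/ml, extended to 1 by filtration. Duplicate models.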

In series [18] the test system is Staphylococcus aureus. Nature of the series: Bactericidal activity against methicillin-resistant Staphylococcus aureus N315 in in vitro pharmacokinetic/pharmacodynamic model assessed as decrease in biofilm bacterial count at 10 mg/kg every 24 hrs measured after 72 hrs. The class given is functional. Put shortly:
as §3

A short description of series [19]: AUC (0 to 24 hrs) in Staphylococcus aureus in in vitro pharmacokinetic/pharmacodynamic model at 10 mg/kg every 24 hrs. The class given is ADME, organism-based. Also on record: time < 24 hr, dose 10 mg/kg. Put shortly: (§4)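 Biofilm reactor with polystyrene coupons, simulating human free-drug profiles in supplemented Mueller-Hinton broth (calcium 25 μg/ml, magnesium 12.5 μg/ml) after a 40-h biofilm conditioning phase. Vancomycin was measured by fluorescence polarization immunoassay (lower limit 2 μg/ml). […] Half-life, AUC and peak were derived by the trapezoidal method.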

Series [20] relates to Staphylococcus aureus. Nature of the series: Bactericidal activity against methicillin-resistant Staphylococcus aureus N315 planktonic cell in in vitro pharmacokinetic/pharmacodynamic model assessed as decrease in bacterial count at 10 mg/kg every 24 hrs. More on the design: dose 10 mg/kg. The class given is functional, organism-based. Put shortly:
as §3

Series [21] relates to Staphylococcus aureus. Nature of the series: Bactericidal activity against Staphylococcus aureus in in vitro pharmacokinetic/pharmacodynamic model assessed as decrease in biofilm bacterial count at 10 mg/kg every 24 hrs. The class given is functional. Put shortly:
as §2

The test system of series [22] is Staphylococcus aureus. Nature of the series: Bactericidal activity against methicillin-resistant Staphylococcus aureus N315 planktonic cell in in vitro pharmacokinetic/pharmacodynamic model assessed as decrease in bacterial count at 10 mg/kg every 24 hrs measured after 72 hrs. The class given is functional. Put shortly: as §3
In series [23] the test system is Staphylococcus aureus. Nature of the series: fCmax in Staphylococcus aureus in in vitro pharmacokinetic/pharmacodynamic model at 10 mg/kg every 24 hrs. It is filed as ADME, organism-based. More on the design: dose 10 mg/kg. Put shortly: as §4
The nature of series [24]: Half life in Staphylococcus aureus in in vitro pharmacokinetic/pharmacodynamic model at 10 mg/kg every 24 hrs. It is filed as ADME, organism-based. Also on record: dose 10 mg/kg. Put shortly: as §4
For series [25], the system named is Staphylococcus aureus. Nature of the series: fCmax in Staphylococcus aureus in in vitro pharmacokinetic/pharmacodynamic model. The class given is ADME, organism-based. Put shortly:
as §4

Series [26] can be described thus: AUC (0 to 24 hrs) in Staphylococcus aureus in in vitro pharmacokinetic/pharmacodynamic model. The class given is ADME, organism-based. More on the design: time < 24 hr. Put shortly: as §4
A short description of series [27]: Half life in Staphylococcus aureus in in vitro pharmacokinetic/pharmacodynamic model. It is filed as ADME, organism-based. Put shortly:
as §4

Take `CC[C@H]1OC(=O)[C@H](C)[C@@H](O[C@H]2C[C@@](C)(OC)[C@@H](O)[C@H](C)O2)[C@H](C)[C@@H](O[C@@H]2O[C@H](C)C[C@H](N(C)C)[C@H]2O)[C@](C)(OC)C[C@@H](C)C(=O)[C@H](C)[C@@H](O)[C@]1(C)O` [CLARITHROMYCIN]: in [1], the half-life (usually the time needed for the level to fall by half in the phase considered) was 3.91 h. Further, in the series with Staphylococcus aureus [2], the fCmax is 1.15 µg/mL. The AUC (commonly the area under the concentration-time curve, a measure of exposure) at 24 h in [3] amounted to 6530 ng·h/mL. For the same molecule, the MIC (as a rule, the lowest concentration found to suppress growth) in the series with Staphylococcus aureus [4] was greater than 128 µg/mL. Also, the MBIC with Staphylococcus aureus [5] was greater than 128 µg/mL.
As to `CO[C@H]1/C=C/O[C@@]2(C)Oc3c(C)c(O)c4c(O)c(c(/C=N/N5CCN(C)CC5)c(O)c4c3C2=O)NC(=O)/C(C)=C\C=C\[C@H](C)[C@H](O)[C@@H](C)[C@@H](O)[C@@H](C)[C@H](OC(C)=O)[C@@H]1C` [RIFAMPIN], the MBIC in the series on Staphylococcus aureus [6] is less than 0.0625 µg/mL. Also, the fCmax in the series with Staphylococcus aureus [7] was determined as 3.82 µg/mL. The AUC at 24 h in series [8] was 19600 ng·h/mL. In the series with Staphylococcus aureus [9], this molecule yielded an MIC of less than 0.0625 µg/mL.
Consider `COc1c(N2C[C@@H]3CCCN[C@@H]3C2)c(F)cc2c(=O)c(C(=O)O)cn(C3CC3)c12` [MOXIFLOXACIN], for which the log10CFU/ml in the series on Staphylococcus aureus [10] is given as 4.04; in the series with Staphylococcus aureus [11], 2.33; in the series on Staphylococcus aureus [13], 4.06; with Staphylococcus aureus [15], 2.38. In the series with Staphylococcus aureus [12], this molecule yielded a fCmax of 2.52 µg/mL. Moreover, the AUC at 24 h in series [14] is 44200 ng·h/mL.
On to `CCCCCCCCCC(=O)N[C@@H](Cc1c[nH]c2ccccc12)C(=O)N[C@H](CC(N)=O)C(=O)N[C@@H](CC(=O)O)C(=O)N[C@@H]1C(=O)NCC(=O)N[C@@H](CCCN)C(=O)N[C@@H](CC(=O)O)C(=O)N[C@H](C)C(=O)N[C@@H](CC(=O)O)C(=O)NCC(=O)N[C@H](CO)C(=O)N[C@@H]([C@H](C)CC(=O)O)C(=O)N[C@@H](CC(=O)c2ccccc2N)C(=O)O[C@@H]1C`, for which the log10CFU/ml with Staphylococcus aureus [16] was 2.2; in the series on Staphylococcus aureus [18], 2.73; in the series on Staphylococcus aureus [21], 2.83; in the series on Staphylococcus aureus [22] it was 2.78. Further, the result in the series on Staphylococcus aureus [17] was inactive. Further, the area under the curve (AUC) at 24 h in series [19] amounted to 200000 ng·h/mL. Also, the result with Staphylococcus aureus [20] was Active. For the same molecule, the MIC against Staphylococcus aureus [4] and with Staphylococcus aureus [9] was 0.125 µg/mL (≈ 0.0771 µM) in each case. In the series on Staphylococcus aureus [23], this molecule came in with a fCmax of 11.79 µg/mL. The molecule also had a half-life in series [24] of 8.21 h. Besides, the MBIC in the series with Staphylococcus aureus [5] worked out at 2 µg/mL.
Take `CN[C@H](CC(C)C)C(=O)N[C@H]1C(=O)N[C@@H](CC(N)=O)C(=O)N[C@H]2C(=O)N[C@H]3C(=O)N[C@H](C(=O)N[C@H](C(=O)O)c4cc(O)cc(O)c4-c4cc3ccc4O)[C@H](O)c3ccc(c(Cl)c3)Oc3cc2cc(c3O[C@@H]2O[C@H](CO)[C@@H](O)[C@H](O)[C@H]2O[C@H]2C[C@](C)(N)[C@H](O)[C@H](C)O2)Oc2ccc(cc2Cl)[C@H]1O` [VANCOMYCIN]: in the series on Staphylococcus aureus [6], the MBIC was determined as 2 µg/mL. In the series on Staphylococcus aureus [25], the fCmax came out at 22.6 µg/mL. The AUC(0-t) (as a rule, the area under the concentration-time curve up to a stated or last time point) at 24 h in series [26] is 193000 ng·h/mL. The MIC in the series on Staphylococcus aureus [9] worked out at 0.25 µg/mL (≈ 0.173 µM). In addition, the half-life in series [27] was 5.91 h.
